Holding throughout (assay type): functional
Assay [1] has as its system Rattus norvegicus. As to the kind of experiment: Intravenous antihypertensive effect in conscious, spontaneously hypertensive rats, Duration of action was determined at a compound dose of 10 ug/kg.
For assay [2], the system named is Rattus norvegicus. Nature of the assay: Intravenous, antihypertensive effect in conscious, spontaneously hypertensive rats, Duration of action was determined at a compound dose of 100 ug/kg; 10-20.
Assay [3] concerns Rattus norvegicus. As to the kind of experiment: Intravenous, antihypertensive effect in conscious, spontaneously hypertensive rats, Duration of action was determined at a compound dose of 30 ug/kg.
Assay [4] relates to Rattus norvegicus. As to the kind of experiment: Intravenous, antihypertensive effect in conscious, spontaneously hypertensive rats, Duration of action was determined at a compound dose of 300 ug/kg; 25-30.
Assay [5] deals with Rattus norvegicus. Nature of the assay: Intravenous, antihypertensive effect in conscious, spontaneously hypertensive rats, Duration of action was determined at a compound dose of 500 ug/kg; 25-30.
Assay [6] deals with Rattus norvegicus. Nature of the assay: Intravenous antihypertensive effect in conscious, spontaneously hypertensive rats a dose of 10 ug/kg. An outline of the steps: (§1)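 Male Okamoto spontaneously hypertensive rats (about 300 ± 20 g), restrained supine. The iliac artery was cannulated to a pressure recorder. After a stabilization period, the sodium salt was injected into the lateral caudal vein: acid dissolved in absolute ethanol, neutralized with 0.6 M NaHCO3, diluted in saline. Maximum fall in mean arterial blood pressure (mmHg), mean of two experiments.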

The test system of assay [7] is Rattus norvegicus. As to the kind of experiment: Intravenous antihypertensive effect in conscious, spontaneously hypertensive rats a dose of 100 ug/kg. Summed up:
as §1

The subject of assay [8] is Rattus norvegicus. As to the kind of experiment: Intravenous antihypertensive effect in conscious, spontaneously hypertensive rats a dose of 30 ug/kg. Summed up:
as §1

In assay [9] the test system is Rattus norvegicus. Nature of the assay: Intravenous antihypertensive effect in conscious, spontaneously hypertensive rats a dose of 300 ug/kg. Summed up:
as §1

For assay [10], the system named is Rattus norvegicus. Nature of the assay: Intravenous antihypertensive effect in conscious, spontaneously hypertensive rats a dose of 500 ug/kg. An outline of the steps:
as §1

In assay [11] the test system is Rattus norvegicus. As to the kind of experiment: Intravenous antihypertensive effect in conscious, spontaneously hypertensive rats, Duration of action was determined at a compound dose of 10 ug/kg; 30-45.
The test system of assay [12] is Rattus norvegicus. As to the kind of experiment: Intravenous antihypertensive effect in conscious, spontaneously hypertensive rats, Duration of action was determined at a compound dose of 100 ug/kg.
Assay [13] deals with Rattus norvegicus. Nature of the assay: Intravenous antihypertensive effect in conscious, spontaneously hypertensive rats, Duration of action was determined at a compound dose of 30 ug/kg; 45-50.

As to `CCCCC[C@H](O)/C=C/[C@H]1[C@H](O)CC(=O)[C@@H]1C/C=C\CCCC(=O)O` [DINOPROSTONE], the Duration with Rattus norvegicus [1] was less than 5 min; in the assay with Rattus norvegicus [2] it was 10 min; in the assay on Rattus norvegicus [3] it was less than 5 min; in the assay with Rattus norvegicus [4] it was 25 min; in the assay with Rattus norvegicus [5], 25 min. For the same compound, the “Max lowering MABP” value with Rattus norvegicus [6] is reported as 60 mmHg; in the assay with Rattus norvegicus [7], 72 mmHg; in the assay with Rattus norvegicus [8], 72 mmHg; in the assay on Rattus norvegicus [9], 70 mmHg; with Rattus norvegicus [10], 50 mmHg.

Take `C=CC(O)(C/C=C/C1[C@H](O)CC(=O)[C@@H]1C/C=C/CCCC(=O)O)CCCC` (stereo partly specified): the Duration with Rattus norvegicus [11] is listed as 30 min; in the assay on Rattus norvegicus [12], more than 200 min; in the assay with Rattus norvegicus [13], 45 min. Further, the “Max lowering MABP” value in the assay with Rattus norvegicus [6] was 30 mmHg; with Rattus norvegicus [7], 65 mmHg; in the assay with Rattus norvegicus [8], 55 mmHg.
